In ChEMBL document CHEMBL4616636, “A new series of aryl sulfamate derivatives: Design, synthesis, and biological evaluation” (Bioorg Med Chem, 2020):
Values belong to the molecule of their own block, whether it stands above or below them.

Columns and labels:
[1] = target: T1, Steryl-sulfatase (Homo sapiens) (UniProt P08842); test: Inhibition of steroid sulfatase in human JEG3 cell lysates at 10 uM using [3H] E1S as substrate after 1 hr by scintillation spectrometry analysis relative to control; assay type: cell-free; conditions: JEG-3
T1 sequence (whole entry): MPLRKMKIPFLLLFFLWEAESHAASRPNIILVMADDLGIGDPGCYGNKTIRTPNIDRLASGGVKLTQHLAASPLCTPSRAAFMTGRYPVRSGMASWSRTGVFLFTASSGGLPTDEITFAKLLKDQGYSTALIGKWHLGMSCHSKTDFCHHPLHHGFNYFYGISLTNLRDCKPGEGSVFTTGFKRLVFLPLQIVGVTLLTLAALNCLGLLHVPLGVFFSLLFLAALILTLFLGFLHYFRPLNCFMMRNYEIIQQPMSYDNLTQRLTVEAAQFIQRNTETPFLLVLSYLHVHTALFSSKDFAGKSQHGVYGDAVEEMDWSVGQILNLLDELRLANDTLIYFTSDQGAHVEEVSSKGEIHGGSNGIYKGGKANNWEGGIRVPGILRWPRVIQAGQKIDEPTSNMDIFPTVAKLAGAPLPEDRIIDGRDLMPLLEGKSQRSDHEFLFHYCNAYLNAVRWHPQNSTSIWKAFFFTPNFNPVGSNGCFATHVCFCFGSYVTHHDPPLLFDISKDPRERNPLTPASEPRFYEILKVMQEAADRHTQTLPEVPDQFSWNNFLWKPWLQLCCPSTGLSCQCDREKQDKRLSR
Summary of the method: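 JEG-3 placental choriocarcinoma lysate (125 µg protein/mL) incubated 1 h with inhibitor at 10 µM and [3H]E1S brought to 20 µM with unlabelled E1S. Estrone product extracted into toluene, [14C]E1 used to correct for losses, 3H/14C counted by scintillation. Reported as % inhibition versus untreated control, mean ± SEM, n=3.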

Steryl-sulfatase [2] = target: T2, Steryl-sulfatase (Homo sapiens, UniProt P08842); test: Inhibition of steroid sulfatase in human JEG3 cells using [3H] E1S as substrate incubated for 20 hrs by scintillation spectrometry analysis; assay type: cell-based, JEG-3
T2 sequence (P08842 whole entry): T1 sequence (whole entry)
Summary of the method: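 Intact JEG-3 monolayers incubated 20 h at 37 °C in serum-free EMEM with [3H]E1S (5 pmol, 60 Ci/mmol), with or without inhibitor at 10 µM. Estrone in the medium separated from E1S by toluene partition, [14C]estrone used to correct for procedural losses. E1S hydrolysed calculated from scintillation counts.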

T47D = test: Antiproliferative activity against human T47D cells assessed as reduction in cell proliferation measured after 5 days in presence of estradiol sulfate by crystal violet staining based assay; assay type: functional; conditions: 120 h
Summary of the method: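 T-47D cells kept in EMEM with pyruvate, gentamycin, bicarbonate and 10% FBS at 37 °C, 5% CO2. After 3 days of growth, medium swapped for one with compound, 100 nM estradiol sulfate and 10% charcoal-stripped FBS, then 5 days of incubation. Glutaraldehyde fixation, crystal violet stain, ethanol elution, OD at 578 nm. IC50 reported as mean ± SEM of triplicate assays.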

Steryl-sulfatase [3] = target: T2, Steryl-sulfatase; test: Inhibition of steroid sulfatase in human JEG3 cell lysates using [3H] E1S as substrate after 1 hr by scintillation spectrometry analysis; assay type: cell-free, JEG-3
Summary of the method: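 Estrone taken into toluene, recovery corrected with [14C]E1, scintillation counting. E1S hydrolysed calculated from 3H counts and substrate specific activity, and IC50 derived from the dose-response.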

SMILES: NS(=O)(=O)Oc1ccc(NC(=O)c2ccc(Cl)cc2)cc1
inhibition [1]: 24.6%

SMILES: NS(=O)(=O)Oc1ccc(CNC(=O)C23CC4CC(CC(C4)C2)C3)cc1
inhibition [1]: -5.3%

SMILES: CN(C(=O)C12CC3CC(CC(C3)C1)C2)c1ccc(OS(N)(=O)=O)cc1
inhibition [1]: 61%

SMILES: NS(=O)(=O)Oc1ccc2c(ccn2C(=O)C2CCCCC2)c1
inhibition [1]: 14.3%

SMILES: NS(=O)(=O)Oc1ccc(NC(=O)C2CCCCCC2)cc1
inhibition [1]: 52.3%

SMILES: NS(=O)(=O)Oc1ccc2c3c(c(=O)oc2c1)CCCCC3 [IROSUSTAT]
IC50 (T47D): 0.92 µM

SMILES: NS(=O)(=O)Oc1ccc(NC(=O)c2cccnc2)cc1
inhibition [1]: 12.9%

SMILES: NS(=O)(=O)Oc1ccc(NC(=O)c2ccc3ccccc3c2)cc1
inhibition [1]: 53.6%

SMILES: NS(=O)(=O)Oc1ccc(NC(=O)C2CCCC2)cc1
inhibition [1]: 62%

SMILES: COc1ccc(C(=O)Nc2ccc(OS(N)(=O)=O)cc2)cc1
inhibition [1]: 72.7%

SMILES: NS(=O)(=O)Oc1ccc(NC(=O)c2ccccc2)cc1
inhibition [1]: 25.4%

SMILES: NS(=O)(=O)Oc1ccc2c(ccn2C(=O)C23CC4CC(CC(C4)C2)C3)c1
inhibition [1]: 63.4%

Further lines, results first:

inhibition [1]: 86.3%
SMILES: NS(=O)(=O)Oc1ccc(NC(=O)C23CC4CC(CC(C4)C2)C3)cc1F

inhibition [1]: 88.6%
SMILES: NS(=O)(=O)Oc1ccc(NC(=O)C23CC4CC(CC(C4)C2)C3)cc1Cl

inhibition [1]: 5.32%
SMILES: NS(=O)(=O)Oc1ccc(NC(=O)NC23CC4CC(CC(C4)C2)C3)cc1

inhibition [1]: 82.7%
SMILES: NS(=O)(=O)Oc1ccc(NC(=O)C23CC4CC(CC(C4)C2)C3)cc1Br

IC50 (Steryl-sulfatase [2]): 13.6 nM | IC50 (T47D): 5.78 µM | inhibition [1]: 93.9% | IC50 (Steryl-sulfatase [3]): 110 nM
SMILES: NS(=O)(=O)Oc1ccc(NC(=O)C23CC4CC(CC(C4)C2)C3)cc1

IC50 (T47D): 3.4 µM | inhibition [1]: 97.2% | IC50 (Steryl-sulfatase [3]): 67.7 nM
SMILES: NS(=O)(=O)Oc1ccc(C(=O)NC23CC4CC(CC(C4)C2)C3)cc1F

inhibition [1]: 58.5%
SMILES: Cc1cc(OS(N)(=O)=O)ccc1NC(=O)C12CC3CC(CC(C3)C1)C2

IC50 (T47D): 4.67 µM | inhibition [1]: 94.6% | IC50 (Steryl-sulfatase [3]): 74.1 nM
SMILES: NS(=O)(=O)Oc1ccc(C(=O)NC23CC4CC(CC(C4)C2)C3)cc1Br

IC50 (Steryl-sulfatase [2]): 150 nM | IC50 (T47D): 1.04 µM | inhibition [1]: 98.3% | IC50 (Steryl-sulfatase [3]): 25.8 nM
SMILES: NS(=O)(=O)Oc1ccc(C(=O)NC23CC4CC(CC(C4)C2)C3)cc1Cl

inhibition [1]: 90%
SMILES: NS(=O)(=O)Oc1ccc(C(=O)NC23CC4CC(CC(C4)C2)C3)cc1
